# High-throughput results (PubChem BioAssay)
# Casp6 inh – human caspase-6 inhibitors, primary screen, biochemical, VEID-R110 fluorescence, single point, set 2 | inhibition, % at 12.5 µM | AID 686996, 2013 | actives 0.53% (n = 350,000) | P55212 | purified caspase-6, Z-VEID-R110 cleavage fluorescence;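 active = mean inhibition across replicates at least about 35%, with every replicate also reaching that limit, limit read from the data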;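 note: 0% = median of neutral control wells and 100% = no fluorescence left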
# Target sequence (P55212 24-179 limits assumed): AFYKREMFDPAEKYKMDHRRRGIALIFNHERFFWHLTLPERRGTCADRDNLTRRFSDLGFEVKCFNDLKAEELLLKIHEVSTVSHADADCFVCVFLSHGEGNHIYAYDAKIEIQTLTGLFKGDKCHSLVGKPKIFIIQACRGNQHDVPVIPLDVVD
# Target sequence (P55212 194-293 limits assumed): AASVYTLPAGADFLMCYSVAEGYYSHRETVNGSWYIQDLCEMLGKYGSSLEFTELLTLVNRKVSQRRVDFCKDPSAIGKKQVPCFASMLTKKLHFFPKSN
# ARNT TACC3 PPI – disruptors of ARNT/TACC3 protein interaction, primary screen, biochemical, AlphaScreen, single concentration; actives 0.66% (n = 390,000); AlphaScreen His-ARNT PAS-B/GST-TACC3 binding, luminescence; TACC3 fragment carries E629A point mutation; Transforming acidic coiled-coil-containing protein 3 (Homo sapiens), Q9Y6A5; inhibition, % at 9.99 µM;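 active = mean inhibition of replicates at least 50% and at least half of replicates each reaching 50%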;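 note: 0% = complete ARNT plus TACC3 wells and 100% = ARNT alone without TACC3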
# S100A4 inh HTS – inhibitors of S100A4-myosin IIA peptide binding, primary screen, biochemical, fluorescence polarization, TAMRA-MyoIIA peptide; Protein S100-A4 (Homo sapiens), P26447; inhibition, % at 10.7 µM; actives 0.14% (n = 360,000); AID 652163, 2013;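 active = mean inhibition of at least 70% across replicates, with every replicate also reaching that level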
# Target sequence (P26447 whole entry, looked up): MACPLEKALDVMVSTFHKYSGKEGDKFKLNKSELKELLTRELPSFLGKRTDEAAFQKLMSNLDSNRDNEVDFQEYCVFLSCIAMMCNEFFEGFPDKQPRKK
#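 Material: S100A4 monomer protein / Buffer or medium: 50 mM HEPES pH 7.2, 10 mM CaCl2, 100 mM KCl / Times: 5 min incubation before reading / Benchmarks: neutral control DMSO, positive control TFP / Reagent: labelled myosin peptide probe, 5 nM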
# Ecoli rRNA inh – reduced GFP signal of wild-type E. coli, primary screen, bacterial rRNA inhibitor project, GFP/RFP fluorescence, OD600, single point. actives 1.6% (n = 350,000). GFP signal change (wild-type ribosome), % (test concentration not listed). E. coli WT GFP vs humanized-ribosome RFP mutants, 24 h; active compounds read low; DMSO median 0, no signal -100. AID 720706, 2013;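 active = significant combined selectivity score with lowered wild-type GFP, culture density cut under 30%, mutant RFP and density less affected; inactive = any of these conditions unmet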
# PGC1a acetyl inh – inhibitors of PGC1a acetylation signal, primary screen, cell-based, U2OS, AlphaScreen, inhibitor mode. AlphaScreen anti-acetyl-lysine; with virally co-expressed GCN5 acetyltransferase. inhibition, % at 15.6 µM. actives 0.17% (n = 350,000);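 active = every replicate shows inhibition of at least 40%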;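 note: 0% = neutral control wells and 100% = positive control wells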
# ERAP1 HTS inh – human ERAP1 aminopeptidase inhibitors, primary screen, biochemical, single point, plate reader; Endoplasmic reticulum aminopeptidase 1 (Homo sapiens), Q9NZ08; recombinant ERAP1, Leu-AMC fluorescence, 60 min; inhibition, % at 10.7 µM; actives 0.15% (n = 340,000);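 active = mean replicate inhibition of at least 30%, or all replicates individually reaching that 30% level; inactive = mean below 30% and not every replicate reaching it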;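 note: 0% = neutral control wells and 100% = L-leucinethiol positive control wells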
# An asterisk follows results filed as active; ? = inconclusive; / = no result given; ! = not active in a repeat. This is a sample that favours compounds with a hit; in the whole collection about 2.4% have one here.
SMILES,Casp6 inh,ARNT TACC3 PPI,S100A4 inh HTS,Ecoli rRNA inh,PGC1a acetyl inh,ERAP1 HTS inh
O=c1c2ccccc2sn1-c1ccc(F)cc1,-1.2,-5.3,1.0,-3.1,8.3,52.4*
COC(=O)C1=CN(CC2CCCO2)C=C(C(=O)OC)C1c1ccsc1 (stereo unspecified),/,-5.8,/,/,4.0,/
COc1ccc(-c2cc(C(=O)OCc3ccccn3)c3ccccc3n2)cc1,11.1,-3.5,-4.2,-34.0*,-10.4,12.5
O=C(NCC[C@H]1CC[C@@H](NC(=O)c2ccc3c(c2)OCO3)[C@@H](CO)O1)Nc1cc(F)ccc1F,-2.4,-1.2,-1.8,-4.6,-2.1,-0.8
O=C(CSc1n[nH]c(=O)n1C1CC1)Nc1ccc(Cl)c(Cl)c1,0.1,43.5,-1.6,-20.4*,-8.9,/
Cc1ccccc1NC(=O)CSC1=C(C#N)C(c2ccsc2)CC(=O)N1 (stereo unspecified),/,-22.5,/,/,-15.1,/
C[C@H]1CCCCO[C@H](CN(C)S(=O)(=O)c2ccc(Cl)cc2)[C@@H](C)CN([C@@H](C)CO)C(=O)c2cc(NS(=O)(=O)c3cccs3)ccc2O1,0.9,-2.2,-16.8,-2.7,-0.9,-1.7
Cc1ccc(S(=O)(=O)N2[C@@H](c3ccccc3F)C(C(=O)O)=CC[C@H]2c2cccs2)cc1,10.8,0.1,-5.0,-16.4*,/,20.4
CCN(c1cccc2ccccc12)S(=O)(=O)c1ccc(Cl)nc1,2.8,-1.1,0.1,-21.9*,-4.2,2.2
FC(F)(F)c1ccc(Cl)c(-n2c(-c3cc(-c4ccco4)[nH]n3)n[nH]c2=S)c1,69.1*,4.0,-8.9,5.7,?,5.5
CC1CCCCN1S(=O)(=O)c1ccc(C(=O)Nc2nnc(C3CC3)o2)cc1 (stereo unspecified),-1.9,46.3*,2.5,-52.1,/,0.1
CO[C@H]1CN(C)C(=O)c2cc(NS(=O)(=O)c3ccc(C)cc3)ccc2OC[C@H](C)N(Cc2nccs2)C[C@@H]1C,/,3.4,7.1,-2.1,-2.0,/
COc1ccc(N)c2c1C(=O)c1ccccc1C2=O,/,40.4,/,/,/,/
Cc1ccc(Cn2nnnc2CN2CCC(O)(c3ccc(F)cc3)CC2)cc1,0.7,-1.1,-0.8,-27.2*,-9.9,-1.8
CCOC(=O)c1c(C)oc2c1c(C=NCc1ccccn1)c(O)c1ccccc12,60.4*,47.7*,-1.6,11.2,/,1.7
CC(=O)N(C)C[C@@H]1Oc2cc(-c3ccc(F)cc3)ccc2S(=O)(=O)N([C@H](C)CO)C[C@@H]1C,0.3,-27.4,-7.8,-6.1,-5.3,0.3
CO[C@@H](C(=O)N(C)C[C@H]1OCc2ccccc2-c2c(n(C)c3ccccc23)C(=O)N([C@H](C)CO)C[C@H]1C)c1ccccc1,2.3,-7.6,8.8,0.0,-72.2,1.1
C[C@H]1CN([C@@H](C)CO)C(=O)Cc2cc(NC(=O)CCC(F)(F)F)ccc2O[C@H]1CN(C)CC1CCCCC1,1.2,1.6,-1.3,-1.0,-1.2,1.6
O=C(C[C@@H]1CC[C@@H]2[C@H](COC[C@H](O)CN2C(=O)c2ccc3c(c2)OCO3)O1)NCCN1CCCC1,0.9,/,-58.8,3.1,3.3,1.5
C/C(=C\C(=O)c1ccc(Cl)cc1)Nc1ccc(N2CCOCC2)cc1,/,4.0,/,/,17.8,/
Cc1nc(CNS(=O)(=O)c2cccc(F)c2)cs1,/,0.7,/,/,-10.5,/
COc1ccc(C=C(C#N)C(=O)c2ccccc2)cc1,0.1,/,1.0,/,/,0.4
C[C@@H]1CN([C@@H](C)CO)C(=O)CCCn2cc(nn2)CO[C@@H]1CN(C)C(=O)Cc1ccccc1,/,/,/,-1.4,4.4,/
COc1cccc(/C=N/Nc2nc3ccccc3n3cnnc23)c1,/,0.4,/,/,-5.6,/
C[C@H]1CN([C@@H](C)CO)S(=O)(=O)c2ccc(-c3ccccc3)cc2O[C@@H]1CN(C)C(=O)C1CCC1,/,/,/,-4.6,5.3,/
SMILES,Casp6 inh,ARNT TACC3 PPI,S100A4 inh HTS,Ecoli rRNA inh,PGC1a acetyl inh,ERAP1 HTS inh
O=C1c2ccccc2NC(c2ccc(-c3ccc(F)cc3)o2)N1O (stereo unspecified),/,4.3,-1.4,5.4,/,-0.1
COc1cc(CN2CC3(CN(S(=O)(=O)c4cn(C)cn4)C3)c3c(n(C)c4cc(OC)ccc34)[C@@H]2CO)cc(OC)c1,2.2,/,60.1,-2.7,-1.2,1.6
O=C(Nc1ccc(Oc2ccccc2)cc1)c1csc([C@@H]2O[C@H](CO)[C@@H](O)[C@H]2O)n1,-1.0,/,-0.3,-30.8*,/,-1.7
COc1ccc2c(-c3ccccc3)cc(SCC(=O)NC(N)=O)nc2c1,/,-4.2,-14.0,20.0,-7.4,-1.8
CC(C)Oc1cccc(C(=O)C2CCCN(C(=O)c3cc(C4CC4)[nH]n3)C2)c1 (stereo unspecified),0.4,-6.9,-7.5,-5.1,4.4,-0.8
O=c1c2cc(F)ccc2sn1-c1ccccc1Cl,3.0,/,-0.1,-51.5,/,60.7*
C[C@H]1CN([C@@H](C)CO)C(=O)Cc2cc(NS(=O)(=O)c3cccs3)ccc2O[C@H]1CN(C)Cc1ccc(Cl)c(Cl)c1,-2.6,3.1,-15.3,0.6,9.5,1.8
COc1cc(C)cc(C(=O)C=Cc2ccccc2)c1O,2.1,-2.8,4.1,-52.1*,-17.4,-1.2
O=C(c1cccs1)N1CCN(c2nnc(-c3ccccc3)c3ccccc23)CC1,4.8,3.3,9.1,-28.1*,-69.4,2.8
CC1=CC(C)C2(COC(c3ccc[n+](C)c3)OC2)C(C)C1 (stereo unspecified),1.1,-5.7,-4.2,6.7,-13.2,106.5*
N#C[C@H]1[C@H](c2ccc(-c3ccccc3F)cc2)[C@@H](CO)N1C(=O)C1CC1,-0.9,-3.9,4.8,0.8,-7.8,-0.9
CN(c1ccccc1)c1nc(N)c([N+](=O)[O-])c(N2CCCCC2)n1,-0.6,8.8,0.5,-25.4,/,5.4
Cc1ccc(C(=O)NC(=C(Cl)Cl)S(=O)(=O)c2ccc(Cl)cc2)cc1,0.7,-2.7,-2.7,-24.0*,/,-2.1
Cc1cccn2c(Nc3ccccc3)c(-c3ccccn3)nc12,-1.8,34.2,-2.8,-43.0*,-2.5,-3.7
Cc1ccc(CSCC(=O)N(C)CC(=O)Nc2ccccc2Cl)cc1,2.8,1.6,-2.6,-21.1*,2.4,-1.4
COc1ccc(C(=O)NNC(=S)NC(=O)c2cccc([N+](=O)[O-])c2)cc1,1.2,1.7,4.8,-26.0*,-2.1,-1.6
